Assay results: ChEMBL document CHEMBL5649168, “Discovery of a selective catalytic p300/CBP inhibitor that targets lineage-specific tumours” (Nature, 2017)
Activity calls are given as the source filed them. No cut-off for these calls is given here.

Experiments:
[1] = biological target: T1, Histone acetyltransferase p300 (Homo sapiens, UniProt Q09472); assay: Inhibition of p300 HAT domain (unknown origin) using Biotin-C6-GRGKGGKGLGKGGAK as substrate pretreated with enzyme for 30 mins followed by incubation with substrate for 1 hr by radiometric scintillation proximity assay
[2] = biological target: T2, CREB-binding protein/Histone acetyltransferase p300 (Homo sapiens, UniProt Q09472+Q92793); conditions: 22Rv1, dose 0.3-3 mM
[3] = biological target: T1, Histone acetyltransferase p300; assay: Binding affinity to recombinant human p300 HAT domain expressed in Escherichia coli BL21-CodonPlus(DE3)-RIL cells assessed as dissociation constant using CMLVELHTQSQDRF as substrate by surface plasmon resonance analysis
[4] = biological target: T2, CREB-binding protein/Histone acetyltransferase p300; assay: Inhibition of p300/CBP in human 22Rv1 cells assessed as reduction in H3K9Ac level incubated for 1 hr by Hoechst 33342 staining based high content microscopy analysis; type: cell-based
Method in brief: (§1)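 Cells received an 8-point half-log dilution series from 10 µM. They were then fixed in 10% formaldehyde (10 min, RT), permeabilised with 0.1% Triton X-100 and blocked with 1% BSA for 1 h. Primary antibodies were applied overnight at 4 °C, followed by Alexa488 anti-rabbit, Alexa555 anti-mouse and Hoechst 33342 for 1 h. Fifteen fields per well were imaged and average mean intensity taken. EC50 came from a sigmoidal fit.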

[5] = biological target: T1, Histone acetyltransferase p300; assay: (§2) Inhibition of N-terminal 6His-Flag tagged p300-BHC domain (1036 to 1822 residues) (unknown origin) expressed in Sf9 cells using the Bac-to-Bac baculovirus system under EDTA-free condition using biotinylated synthetic Histone-H4 peptide incubated for 30 mins followed by substrate addition and measured after 1hr by TR-FRET assay
Method in brief: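 TR-FRET acetylation of biotinylated histone H4 peptide. Buffer: 100 mM HEPES pH 7.9, 100 mM KCl, 40 µg/mL BSA, 1 mM DTT, 0.01% Triton X-100. The EDTA-free run used protein purified without EDTA and buffer without EDTA. Enzyme at 0.6 nM was preincubated 30 min with compound (3-fold series, 50 µM to 0.00075 µM). Substrates were 2 µM peptide and 0.5 µM acetyl-CoA, 1 h at room temperature. Read by Eu-anti-acetyl-H4 / ULight-streptavidin; IC50 from sigmoidal fit.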

[6] = biological target: T2, CREB-binding protein/Histone acetyltransferase p300; assay: Inhibition of p300/CBP in human 22Rv1 cells assessed as reduction in H3K9Ac level incubated for 24 hrs by Hoechst 33342 staining based high content microscopy analysis; type: cell-based; method in brief: as §1
[7] = biological target: T2, CREB-binding protein/Histone acetyltransferase p300; assay: Inhibition of p300/CBP in human PC-3 cells assessed as reduction in H3K9Ac level incubated for 3 hrs by Hoechst 33342 staining based high content microscopy analysis; type: cell-based
Method in brief: (§3)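 PC-3 cells were plated overnight on collagen I-coated plates. They were treated with an 8-point half-log series from 10 µM, then fixed in 10% formaldehyde, permeabilized in 0.1% Triton X-100 and blocked in 1% BSA. Mean intensity was imaged over 15 fields per well; EC50 from sigmoidal fit.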

[8] = biological target: T2, CREB-binding protein/Histone acetyltransferase p300; assay: Inhibition of p300/CBP in human 22Rv1 cells assessed as reduction in H3K27Ac level incubated for 24 hrs by Hoechst 33342 staining based high content microscopy analysis; type: cell-based; method in brief: as §1
[9] = biological target: T2, CREB-binding protein/Histone acetyltransferase p300; assay: Inhibition of p300/CBP in human 22Rv1 cells assessed as reduction in H3K18Ac level incubated for 3 hrs by Hoechst 33342 staining based high content microscopy analysis; type: cell-based; method in brief: as §1
[10] = biological target: Ca2+ channel (L, dihydropyridine site) (Homo sapiens, UniProt O60840+Q01668+Q13698+Q13936); assay: Inhibition of Ca2+ channel (L, dihydropyridine site) (unknown origin) at 10 uM by radioligand binding assay relative to control; type: protein assay
[11] = biological target: T2, CREB-binding protein/Histone acetyltransferase p300; assay: Inhibition of p300/CBP in human 22Rv1 cells assessed as reduction in H3K18Ac level incubated for 1 hr by Hoechst 33342 staining based high content microscopy analysis; type: cell-based; method in brief: as §1
[12] = biological target: T2, CREB-binding protein/Histone acetyltransferase p300; assay: Inhibition of p300/CBP in human 22Rv1 cells assessed as reduction in H3K9Ac level incubated for 3 hrs by Hoechst 33342 staining based high content microscopy analysis; type: cell-based; method in brief: as §1
CREB-binding protein = CREB-binding protein (Homo sapiens, UniProt Q92793); assay: as §2, with “CBP-BHC” for “p300-BHC”, “(1072” for “(1036”, “1859” for “1822”
MAO-B = MAO-B (Homo sapiens, UniProt P27338); assay: Inhibition of human recombinant MAO-B at 10 uM by radioligand binding assay relative to control
MAO-A = MAO-A (Homo sapiens, UniProt P21397); assay: Inhibition of MAO-A (unknown origin) at 10 uM by radioligand binding assay relative to control
[13] = biological target: T2, CREB-binding protein/Histone acetyltransferase p300; assay: Inhibition of p300/CBP in human PC-3 cells assessed as reduction in H3K18Ac level incubated for 3 hrs by Hoechst 33342 staining based high content microscopy analysis; type: cell-based
[14] = biological target: T2, CREB-binding protein/Histone acetyltransferase p300; assay: Inhibition of p300/CBP in human 22Rv1 cells assessed as reduction in H3K18Ac level incubated for 24 hrs by Hoechst 33342 staining based high content microscopy analysis; type: cell-based; method in brief: as §1
[15] = biological target: T2, CREB-binding protein/Histone acetyltransferase p300; assay: Inhibition of p300/CBP in human PC-3 cells assessed as reduction in H3K27Ac level incubated for 3 hrs by Hoechst 33342 staining based high content microscopy analysis; type: cell-based; method in brief: as §3

T1 sequence (Q09472 whole entry, the tested form may be a part): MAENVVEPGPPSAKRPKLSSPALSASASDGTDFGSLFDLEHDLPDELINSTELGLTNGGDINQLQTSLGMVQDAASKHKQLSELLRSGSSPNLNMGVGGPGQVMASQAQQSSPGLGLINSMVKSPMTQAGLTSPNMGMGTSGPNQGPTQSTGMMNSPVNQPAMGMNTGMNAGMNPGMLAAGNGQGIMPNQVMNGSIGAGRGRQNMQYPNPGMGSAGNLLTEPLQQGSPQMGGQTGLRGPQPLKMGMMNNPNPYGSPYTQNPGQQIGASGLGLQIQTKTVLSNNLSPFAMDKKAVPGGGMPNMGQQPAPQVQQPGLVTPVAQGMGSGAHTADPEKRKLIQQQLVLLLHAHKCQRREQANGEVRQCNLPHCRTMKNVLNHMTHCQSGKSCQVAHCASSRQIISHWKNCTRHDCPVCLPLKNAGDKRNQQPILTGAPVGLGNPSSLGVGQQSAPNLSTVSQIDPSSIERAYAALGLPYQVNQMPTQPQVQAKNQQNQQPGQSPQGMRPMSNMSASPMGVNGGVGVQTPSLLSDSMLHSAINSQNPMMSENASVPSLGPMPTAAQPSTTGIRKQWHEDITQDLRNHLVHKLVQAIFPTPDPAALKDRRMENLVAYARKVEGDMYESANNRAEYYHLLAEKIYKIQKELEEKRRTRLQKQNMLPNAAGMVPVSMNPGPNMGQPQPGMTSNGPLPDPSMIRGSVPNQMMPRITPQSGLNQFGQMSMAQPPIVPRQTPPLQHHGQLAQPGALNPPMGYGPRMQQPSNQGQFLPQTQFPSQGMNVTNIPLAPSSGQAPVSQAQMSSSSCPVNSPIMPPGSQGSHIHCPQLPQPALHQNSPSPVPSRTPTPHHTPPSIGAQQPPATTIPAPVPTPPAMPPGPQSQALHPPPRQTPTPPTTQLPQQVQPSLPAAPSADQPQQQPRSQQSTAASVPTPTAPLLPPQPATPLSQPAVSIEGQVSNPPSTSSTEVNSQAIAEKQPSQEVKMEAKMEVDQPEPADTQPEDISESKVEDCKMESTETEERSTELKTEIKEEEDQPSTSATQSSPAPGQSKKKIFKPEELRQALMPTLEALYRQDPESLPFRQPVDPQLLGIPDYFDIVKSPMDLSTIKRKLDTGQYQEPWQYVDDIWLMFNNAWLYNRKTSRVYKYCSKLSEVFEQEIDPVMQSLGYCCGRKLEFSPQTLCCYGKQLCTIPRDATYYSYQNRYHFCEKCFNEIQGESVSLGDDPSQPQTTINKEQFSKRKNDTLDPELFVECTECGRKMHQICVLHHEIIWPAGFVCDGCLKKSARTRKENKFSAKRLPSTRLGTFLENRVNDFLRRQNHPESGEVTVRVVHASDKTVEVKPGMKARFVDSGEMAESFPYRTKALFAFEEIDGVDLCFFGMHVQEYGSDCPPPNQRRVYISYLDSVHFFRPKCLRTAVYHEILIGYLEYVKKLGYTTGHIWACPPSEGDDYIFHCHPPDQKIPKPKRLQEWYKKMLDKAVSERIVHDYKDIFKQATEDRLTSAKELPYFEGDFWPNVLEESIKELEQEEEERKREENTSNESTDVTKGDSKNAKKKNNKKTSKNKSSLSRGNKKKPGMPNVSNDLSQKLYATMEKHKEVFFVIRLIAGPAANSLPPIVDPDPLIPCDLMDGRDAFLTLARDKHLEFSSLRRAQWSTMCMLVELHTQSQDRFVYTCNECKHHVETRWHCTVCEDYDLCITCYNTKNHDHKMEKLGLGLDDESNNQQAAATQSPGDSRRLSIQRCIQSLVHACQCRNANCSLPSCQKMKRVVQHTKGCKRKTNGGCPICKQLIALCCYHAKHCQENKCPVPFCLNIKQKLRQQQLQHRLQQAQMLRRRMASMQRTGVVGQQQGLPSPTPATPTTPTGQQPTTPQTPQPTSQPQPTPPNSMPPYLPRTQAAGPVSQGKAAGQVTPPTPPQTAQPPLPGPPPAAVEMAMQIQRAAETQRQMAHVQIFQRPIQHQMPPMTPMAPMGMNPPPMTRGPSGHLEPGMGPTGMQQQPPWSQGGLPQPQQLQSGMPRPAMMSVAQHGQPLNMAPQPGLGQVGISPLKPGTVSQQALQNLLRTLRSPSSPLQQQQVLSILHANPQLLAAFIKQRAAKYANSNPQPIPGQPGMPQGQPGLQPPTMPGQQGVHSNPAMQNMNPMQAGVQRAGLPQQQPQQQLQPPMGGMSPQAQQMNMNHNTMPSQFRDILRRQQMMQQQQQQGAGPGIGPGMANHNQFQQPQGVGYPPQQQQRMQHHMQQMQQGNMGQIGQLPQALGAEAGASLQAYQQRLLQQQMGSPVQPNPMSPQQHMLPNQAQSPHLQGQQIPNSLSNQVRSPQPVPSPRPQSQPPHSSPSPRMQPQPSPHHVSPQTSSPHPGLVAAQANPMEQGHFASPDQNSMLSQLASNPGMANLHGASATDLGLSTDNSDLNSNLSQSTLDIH
T2 sequence (Q09472 whole entry, looked up, the tested form may be a part): as the sequence (Q09472 whole entry, the tested form may be a part) above
T2 sequence (Q92793 whole entry, looked up, the tested form may be a part): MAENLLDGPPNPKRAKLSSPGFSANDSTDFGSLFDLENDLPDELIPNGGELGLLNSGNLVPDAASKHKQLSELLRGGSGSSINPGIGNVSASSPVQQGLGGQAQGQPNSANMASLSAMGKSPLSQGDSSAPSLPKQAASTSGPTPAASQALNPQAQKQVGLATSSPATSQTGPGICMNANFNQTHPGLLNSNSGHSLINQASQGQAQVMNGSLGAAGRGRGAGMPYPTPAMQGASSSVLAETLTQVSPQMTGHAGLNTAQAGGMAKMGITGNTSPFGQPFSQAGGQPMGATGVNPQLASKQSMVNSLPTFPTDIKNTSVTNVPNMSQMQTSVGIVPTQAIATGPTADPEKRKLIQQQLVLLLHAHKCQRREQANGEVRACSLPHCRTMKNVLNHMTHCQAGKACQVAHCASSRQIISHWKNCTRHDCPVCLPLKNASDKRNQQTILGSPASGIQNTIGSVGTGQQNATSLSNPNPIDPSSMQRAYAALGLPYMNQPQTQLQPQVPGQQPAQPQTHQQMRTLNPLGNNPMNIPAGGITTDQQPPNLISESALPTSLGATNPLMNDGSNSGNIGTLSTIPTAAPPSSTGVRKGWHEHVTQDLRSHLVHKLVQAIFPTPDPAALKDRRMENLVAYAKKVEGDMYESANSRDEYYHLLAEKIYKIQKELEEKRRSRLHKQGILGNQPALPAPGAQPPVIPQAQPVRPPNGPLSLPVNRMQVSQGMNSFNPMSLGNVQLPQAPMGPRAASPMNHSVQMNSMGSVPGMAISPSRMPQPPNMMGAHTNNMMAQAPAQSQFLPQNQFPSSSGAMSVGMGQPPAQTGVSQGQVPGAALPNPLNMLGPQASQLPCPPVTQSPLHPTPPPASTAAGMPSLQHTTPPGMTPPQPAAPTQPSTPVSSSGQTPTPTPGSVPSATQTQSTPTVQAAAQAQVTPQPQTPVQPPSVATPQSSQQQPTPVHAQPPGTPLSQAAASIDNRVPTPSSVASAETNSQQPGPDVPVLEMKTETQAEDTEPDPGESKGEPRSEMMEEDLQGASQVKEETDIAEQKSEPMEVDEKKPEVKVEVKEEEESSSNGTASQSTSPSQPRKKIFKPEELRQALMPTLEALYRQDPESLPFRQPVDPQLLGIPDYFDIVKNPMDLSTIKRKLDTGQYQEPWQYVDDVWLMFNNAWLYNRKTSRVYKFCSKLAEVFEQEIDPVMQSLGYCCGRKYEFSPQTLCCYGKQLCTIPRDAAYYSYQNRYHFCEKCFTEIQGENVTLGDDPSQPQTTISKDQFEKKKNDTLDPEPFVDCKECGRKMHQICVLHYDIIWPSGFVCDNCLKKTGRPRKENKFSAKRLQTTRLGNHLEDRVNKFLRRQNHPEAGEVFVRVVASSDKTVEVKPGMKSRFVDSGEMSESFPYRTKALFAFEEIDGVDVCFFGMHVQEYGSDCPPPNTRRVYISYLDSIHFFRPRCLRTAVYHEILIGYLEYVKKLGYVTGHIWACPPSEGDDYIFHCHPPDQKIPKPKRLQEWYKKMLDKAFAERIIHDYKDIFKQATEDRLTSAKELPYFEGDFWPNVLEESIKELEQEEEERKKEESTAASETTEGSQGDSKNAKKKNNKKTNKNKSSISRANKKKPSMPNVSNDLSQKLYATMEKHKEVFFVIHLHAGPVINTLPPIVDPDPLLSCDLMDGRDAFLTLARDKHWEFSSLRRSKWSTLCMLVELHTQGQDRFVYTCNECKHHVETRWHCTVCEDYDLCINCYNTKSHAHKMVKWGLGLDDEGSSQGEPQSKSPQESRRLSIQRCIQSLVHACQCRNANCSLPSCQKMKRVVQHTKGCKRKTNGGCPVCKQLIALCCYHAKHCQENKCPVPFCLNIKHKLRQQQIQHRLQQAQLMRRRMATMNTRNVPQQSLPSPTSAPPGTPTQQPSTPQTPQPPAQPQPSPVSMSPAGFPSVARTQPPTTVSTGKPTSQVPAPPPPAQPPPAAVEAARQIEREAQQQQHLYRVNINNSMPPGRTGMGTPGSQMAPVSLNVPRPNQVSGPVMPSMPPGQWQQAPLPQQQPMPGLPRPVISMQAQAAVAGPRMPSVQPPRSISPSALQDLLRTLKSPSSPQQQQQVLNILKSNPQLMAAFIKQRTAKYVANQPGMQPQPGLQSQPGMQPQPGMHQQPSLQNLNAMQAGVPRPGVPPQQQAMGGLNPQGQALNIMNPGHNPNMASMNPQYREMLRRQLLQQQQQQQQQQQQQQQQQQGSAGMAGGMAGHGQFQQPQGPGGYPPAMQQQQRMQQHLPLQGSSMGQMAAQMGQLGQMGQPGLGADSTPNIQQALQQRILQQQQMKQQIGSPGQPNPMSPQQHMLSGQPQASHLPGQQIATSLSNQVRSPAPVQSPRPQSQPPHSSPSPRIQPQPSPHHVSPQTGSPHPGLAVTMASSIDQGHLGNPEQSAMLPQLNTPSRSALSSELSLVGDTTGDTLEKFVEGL
Chain of CREB-binding protein (Q92793 whole entry): as the sequence (Q92793 whole entry, looked up, the tested form may be a part) above

`CC(C1CC1)N(Cc1ccccc1)C(=O)CN1C(=O)NC(Cc2c[nH]c3ccccc23)C1=O` (stereo not drawn) gave an IC50 [1] of 5.1 µM.

`C=C(C)[C@H](CC=C(C)C)C[C@]12C[C@H](CC=C(C)C)C(C)(C)[C@](CC=C(C)C)(C(=O)C(C(=O)c3ccc(O)c(O)c3)=C1O)C2=O` was tested, and the IC50 [1] was 5 µM.

For `NS(=O)(=O)c1ccc(NC(=O)CN2C(=O)SC(=C3CCCCC3)C2=O)cc1`, the IC50 [1] was 11.5 µM.

For `CNC(=O)c1ccc(N2C(=S)N(c3ccc(C#N)c(C(F)(F)F)c3)C(=O)C2(C)C)cc1F`, the inhibition [2] was “inactive”.

Molecule `CNC(=O)Nc1ccc2c(c1)[C@@]1(CC2)OC(=O)N(CC(=O)N(Cc2ccc(F)cc2)[C@@H](C)C(F)(F)F)C1=O` [A-486] has a Kd [3] of 20 µM, an INH [4] greater than 10 µM and an IC50 [5] greater than 10 µM. For the same molecule, the INH [6] was greater than 10 µM, the EC50 [7] was greater than 10 µM and the inhibition [7] was “inactive”. It also gave an INH [8] greater than 10 µM, an INH [9] greater than 10 µM and an inhibition at 10 µM [10] of -3%. The INH [11] was greater than 10 µM, the INH [12] was greater than 10 µM and the IC50 [1] was greater than 50 µM. It also gave an IC50 (CREB-binding protein) of 9.03 µM, an inhibition at 10 µM (MAO-B) of 0% and an inhibition at 10 µM (MAO-A) of 7%. It also gave an EC50 [13] greater than 10 µM, an INH [14] greater than 10 µM and an EC50 [15] greater than 10 µM. For the same molecule, the inhibition [15] was “inactive”.
